From ChEMBL document CHEMBL1138476 (J Med Chem, 2009)
In brackets after ≈: the same amount, converted by molar mass. Activity calls are given as the source filed them. No cut-off for these calls is given here.

How the values were obtained:
[1] = target: T1, Corticotropin-releasing factor-binding protein (Homo sapiens, UniProt P24387); experiment: Binding affinity to human recombinant CRF binding protein
T1 sequence (P24387 whole entry): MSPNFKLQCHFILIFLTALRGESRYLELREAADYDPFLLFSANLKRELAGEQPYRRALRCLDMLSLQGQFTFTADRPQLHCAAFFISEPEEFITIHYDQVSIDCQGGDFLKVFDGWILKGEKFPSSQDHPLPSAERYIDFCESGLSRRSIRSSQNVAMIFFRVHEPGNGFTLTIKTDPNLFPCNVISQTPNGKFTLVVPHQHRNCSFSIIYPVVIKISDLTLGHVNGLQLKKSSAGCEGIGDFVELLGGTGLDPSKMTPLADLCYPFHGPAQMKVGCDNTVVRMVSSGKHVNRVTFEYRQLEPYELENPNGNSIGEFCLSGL

[2] = Plasma concentration in dog at 3 mg/kg after […]; format: ADME, organism-based, Canis lupus familiaris; parameters: dose 3 mg/kg, route intravenous; conditions: iv
Rattus norvegicus [3] = experiment: Effect on acute renal function in rat assessed as change in urine creatinine level per 100 gm body weight at 30 mg/kg, po (RVb= 16.2+/-3.3 mg/dl); format: functional
Rattus norvegicus [4] = experiment: Effect on acute renal function in rat assessed as change in osmolality in urine per 100 gm body weight at 30 mg/kg, po (RVb= 325+/-1.9 mg/dl); format: functional
Canis familiaris [5] = experiment: Effect on respiratory function in spontaneously breathing mongrel dog assessed as change in respiration rate at 5 mg/kg after intravenous infusion for 6 mins (RVb= -8.3+/-8.3 %); format: functional, Canis lupus familiaris
Canis familiaris [6] = experiment: Effect on respiratory function in spontaneously breathing mongrel dog assessed as change in tidal volume at 5 mg/kg after intravenous infusion for 30 mins (RVb= 6.1+/-5.6 %); format: functional, Canis lupus familiaris
Canis familiaris [7] = experiment: Effect on respiratory function in spontaneously breathing mongrel dog assessed as change in minute volume at 5 mg/kg after intravenous infusion for 15 mins (RVb= -4.7+/-3.4 %); format: functional, Canis lupus familiaris
Canis familiaris [8] = experiment: Effect on respiratory function in spontaneously breathing mongrel dog assessed as change in airway resistance at 5 mg/kg after intravenous infusion for 60 mins (RVb= 17.3+/-15.1 %); format: functional, Canis lupus familiaris
Canis familiaris [9] = experiment: Effect on respiratory function in spontaneously breathing mongrel dog assessed as change in pulmonary compliance at 5 mg/kg after intravenous infusion for 15 mins (RVb= 0.8+/-2.0 %); format: functional, Canis lupus familiaris
Canis familiaris [10] = experiment: Effect on respiratory function in spontaneously breathing mongrel dog assessed as change in mean arterial pressure at 5 mg/kg after intravenous infusion for 6 mins (RVb= 1.5+/-0.9 %); format: functional, Canis lupus familiaris, Artery
Canis familiaris [11] = experiment: Effect on respiratory function in spontaneously breathing mongrel dog assessed as change in mean arterial pressure at 5 mg/kg after intravenous infusion for 15 mins (RVb= 2.1+/-1.5 %); format: functional, Canis lupus familiaris, Artery
Rattus norvegicus [12] = experiment: Effect on acute renal function in rat assessed as change in urine pH per 100 gm body weight at 30 mg/kg, po (RVb= 7.74+/-0.07 mg/dl); format: functional
[13] = Lipophilicity log P of the compound; format: physicochemical; conditions: octanol/water
[14] = AUC in Beagle dog at 1 mg/kg, po by cassette dosing; format: ADME, organism-based, Canis lupus familiaris; parameters: dose 1 mg/kg, route oral; conditions: plasma
[15] = Half life in Beagle dog at 1 mg/kg, po by cassette dosing; format: ADME, organism-based, Canis lupus familiaris; parameters: dose 1 mg/kg, route oral; conditions: in vivo
[16] = Solubility in 0.01 N HCl at pH 2.5; format: physicochemical
[17] = Solubility in acetone; format: physicochemical
Rattus norvegicus [18] = experiment: Anxiolytic activity in rat assessed as increase in time spent on open arm at 30 mg/kg, po by elevated plus-maze test; format: functional, organism-based; parameters: dose 30 mg/kg
Outline: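 Rat elevated plus maze: percent of test time spent in the open arms. Oral dosing in 0.25% Methocel 60 min before testing; n = 12 per dose, mean ± SEM. Analysed by ANOVA followed by Fisher's LSD comparisons against vehicle.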

Rattus norvegicus [19] = experiment: Anxiolytic activity in rat assessed as decrease in latency to exit dark chamber at 10 mg/kg, po by defensive withdrawal test relative to untreated control; format: functional; parameters: scale not given: the % may be the effect or the level left
Outline: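 Rat defensive withdrawal: latency to leave the dark chamber and explore the open field, maximum 900 s. Dosed orally in 0.25% Methocel 60 min before testing; n = 8 per dose, mean ± SEM. Analysed by Kruskal–Wallis followed by Mann–Whitney U against vehicle.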

Rattus norvegicus [20] = experiment: Ex vivo receptor occupancy of CRF receptor in rat brain at 1 mg/kg, po by [125I]sauvagine binding and autoradiography relative to control; format: functional
Outline: (§1)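 Rats were given 0.3, 1, 3, 10 or 30 mg/kg po in 0.25% Methocel 60 min before sacrifice. Brains were removed, sectioned and frozen at −80 °C. Ex vivo CRF receptor binding gave occupancy relative to vehicle-treated rats, reported as mean ± SEM.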

Rattus norvegicus [21] = experiment: Ex vivo receptor occupancy of CRF receptor in rat brain at 3 mg/kg, po by [125I]sauvagine binding and autoradiography relative to control; format: functional; outline: as §1
Rattus norvegicus [22] = experiment: Toxicity in rat assessed as total distance traveled at 10 mg/kg, po after 1 hr by spontaneous locomotor test; format: functional
Outline: (§2)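 Rat spontaneous locomotor activity test with oral dosing in 0.25% Methocel 1 h before testing, at doses up to 100 mg/kg. Values are mean ± SEM, with N rats per group, compared with the vehicle (zero-dose) group.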

Rattus norvegicus [23] = experiment: Toxicity in rat assessed as total distance traveled at 30 mg/kg, po after 1 hr by spontaneous locomotor test; format: functional; outline: as §2
Rattus norvegicus [24] = experiment: Toxicity in rat assessed as time spent on rotarod at 1 mg/kg, po after 1 hr by rotarod test; format: organism-based; parameters: dose 1 mg/kg, route oral; conditions: in vivo
Outline: (§3)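 Rats (N = 8 per dose) dosed po in 0.25% Methocel 1 h before rotorod testing. Time on rotorod in s, given as mean ± SEM against a vehicle (zero dose) group.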

Rattus norvegicus [25] = experiment: Toxicity in rat assessed as time spent on rotarod at 10 mg/kg, po after 1 hr by rotarod test; format: organism-based; parameters: dose 10 mg/kg, route oral; conditions: in vivo
Outline: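 Rats, n = 8 per dose, dosed po in 0.25% Methocel 1 h before testing, at 0, 1.0, 3.0, 10, 30 and 100 mg/kg. Read-out is time on rotorod (s), mean ± SEM, compared with the vehicle (zero-dose) group.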

Rattus norvegicus [26] = experiment: Toxicity in rat assessed as time spent on rotarod at 100 mg/kg, po after 1 hr by rotarod test; format: organism-based; parameters: dose 100 mg/kg, route oral; conditions: in vivo; outline: as §3
[27] = AUC (0 to infinity) in chimpanzee at 1 mg/kg, po; format: ADME, organism-based, Pan troglodytes; parameters: time infinity, dose 1 mg/kg, route oral; conditions: plasma
Outline: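 Chimpanzee PK. Oral: 1 mg/kg in two alert animals, given as a 1 mg/mL suspension in 50–50 (v/v) 0.5% methylcellulose/Tang orange juice with 1% Tween-80. IV: 0.5 mg/kg in one animal in 10% DMAC, 70% propylene glycol and deionized water, infused over 10 min (0.2 mL/kg). EDTA blood was taken predose and at 2–96 h; iv sampling added 6, 15 and 30 min.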

[28] = Volume of distribution at steady state in chimpanzee at 0.5 mg/kg, iv; format: ADME, organism-based, Pan troglodytes; parameters: dose 0.5 mg/kg, route intravenous; conditions: in vivo, read-out: Vdss
Outline: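 Single chimpanzee given 0.5 mg/kg iv over 10 min (0.2 mL/kg) in 10% DMAC, 70% propylene glycol and deionized water. EDTA blood taken predose, at 6, 15 and 30 min, and at 2 to 96 h.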

**Q.** With `CC[C@@H](C)Nc1nc(C)nc2c(-c3ccc(OC)nc3C)c(C)nn12` [PEXACERFONT] as the molecule, how does the IC50 [1] read?
**A.** > 1 µM

**Q.** What about the concentration at 0.5 h [2] of the same molecule?
**A.** 1.29 µM

**Q.** And the Activity (Rattus norvegicus [3])?
**A.** 8 mg/dL

**Q.** What about the Activity (Rattus norvegicus [4]) of the same molecule?
**A.** 240 milliosmole

**Q.** What about the Activity (Canis familiaris [5]) of the same molecule?
**A.** 37.5%

**Q.** What about the Activity (Canis familiaris [6]) of the same molecule?
**A.** -15.2%

**Q.** What about the Activity (Canis familiaris [7]) of the same molecule?
**A.** 0.6%

**Q.** What about the Activity (Canis familiaris [8]) of the same molecule?
**A.** -23.6%

**Q.** What about the Activity (Canis familiaris [9]) of the same molecule?
**A.** -2.2%

**Q.** And the Activity (Canis familiaris [10])?
**A.** 3.8%

**Q.** And the Activity (Canis familiaris [11])?
**A.** 1.2%

**Q.** What about the Activity (Rattus norvegicus [12]) of the same molecule?
**A.** 7.74

**Q.** And the logP [13]?
**A.** 4.32

**Q.** And the AUC [14]?
**A.** 2.02 µM·h

**Q.** What about the half-life [15] of the same molecule?
**A.** 10.7 h

**Q.** And the solubility [16]?
**A.** 16.3 mg/mL (≈ 47.9 mM)

**Q.** And the solubility [17]?
**A.** 460 mg/mL (≈ 1350 mM)

**Q.** And the Activity (Rattus norvegicus [18])?
**A.** Active

**Q.** And the Activity (Rattus norvegicus [19])?
**A.** 65%

**Q.** And the Activity (Rattus norvegicus [20])?
**A.** 26%

**Q.** What about the Activity (Rattus norvegicus [21]) of the same molecule?
**A.** 59%

**Q.** And the Activity (Rattus norvegicus [22])?
**A.** 3695 cm

**Q.** What about the Activity (Rattus norvegicus [23]) of the same molecule?
**A.** 4846 cm

**Q.** And the Time (Rattus norvegicus [24])?
**A.** 133 s

**Q.** What about the Time (Rattus norvegicus [25]) of the same molecule?
**A.** 158 s

**Q.** And the Time (Rattus norvegicus [26])?
**A.** 121 s

**Q.** And the AUC(0-inf) [27]?
**A.** 11.7 µM·h

**Q.** And the Vd [28]?
**A.** 4.2 L/kg
